Format in all cases: functional, cell-based
One test concerns MCF7. The experiment in a line: Cytotoxicity against human MCF7 cells after 48 hrs by alamar blue assay. The following applies: MCF7, 48 h. The essentials: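 MCF-7, a human breast cancer cell line.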
A further test concerns HT-29. The experiment in a line: Cytotoxicity against human HT-29 cells after 48 hrs by alamar blue assay. The following applies: HT-29, 48 h. The essentials:
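HT-29, a human colon cancer cell line.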
(Resazurin is reduced to fluorescent resorufin, in cell work by metabolically active cells.)

The subject of the next test is NCI-H460. The experiment in a line: Cytotoxicity against human NCI-H460 cells after 48 hrs by alamar blue assay. The settings on record: NCI-H460, 48 h. The gist of the method:
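H460, a human lung cancer cell line.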

The next test concerns CCRF-CEM. Nature of the test: Cytotoxicity against human CEM cells after 48 hrs by alamar blue assay. The gist of the method: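 CEM, a human leukemia cell line.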

SMILES strings stand for the structures.

Consider `COc1cccc2c1C(=O)c1c(O)c3c(c(O)c1C2=O)C[C@@](O)(C(=O)CO)C[C@@H]3O[C@H]1C[C@H](N)[C@H](O)[C@H](C)O1` [DOXORUBICIN], for which the IC50 in the test on MCF7 was determined as 2.5 µM; in the test with HT-29, 6.04 µM.
Consider `COc1cc(O)c2c(=O)cc(-c3ccc(O)cc3)oc2c1[C@H]1C[C@H](O)[C@H](O)[C@@H](C)O1` [ACICULATIN], for which the IC50 in the test with MCF7 is 3.16 µM; with HT-29, 26 µM; with NCI-H460 it was 46.9 µM; with CCRF-CEM, 2.65 µM.
The like results for `COc1cc(O)c2c(=O)cc(-c3ccc(O[C@@H]4O[C@H](CO)[C@@H](O)[C@H](O)[C@H]4O)cc3)oc2c1[C@H]1C[C@H](O)[C@H](O)[C@@H](C)O1` were, in that order, over 100 µM, over 100 µM, over 100 µM and over 100 µM.
Regarding `COc1cc(O)c2c(=O)cc(-c3ccc(O)cc3)oc2c1[C@H]1CC(=O)[C@H](O)[C@@H](C)O1` [ACICULATINONE], the IC50 in the test on MCF7 came out at 18.4 µM; in the test on HT-29, 11.6 µM; in the test on NCI-H460 it was 18.1 µM; in the test with CCRF-CEM, 13.3 µM.
In the same order, the values of `C[C@H]1O[C@@H](c2c(O)cc(O)c3c(=O)cc(-c4ccc(O)cc4)oc23)C[C@H](O)[C@H]1O` are 75 µM, 10 µM, 12 µM and 2.58 µM.
In the case of `C[C@H]1O[C@@H](c2c(O)cc(O)c3c(=O)cc(-c4ccc(O)cc4)oc23)C[C@H](O)[C@@H]1O`, the concentration for half-maximal inhibition (IC50) with MCF7 amounted to 6.35 µM; with HT-29 it was 25.3 µM; with NCI-H460, 18.2 µM; in the test on CCRF-CEM, 4.42 µM.

The term IC50 denotes the concentration that inhibits the measured activity by half. A lower IC50 goes with greater potency.

The values above are taken from ChEMBL document CHEMBL2010774, “Cytotoxic apigenin derivatives from Chrysopogon aciculatis” (J Nat Prod, 2012).
